Source: PubChem BioAssay AID1800 (The Scripps Research Institute Molecular Screening Center, 2009)
Among all 290,000 compounds or so, about 1,600 (0.55%) were called active.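 The calls were made as follows: active = inhibition above the mean of all tested compounds plus 3 SD, set per campaign (cut at about 35% in these data); inactive = the rest.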 The list comes from a sample in which actives are over-represented; it also holds similar structures and randomly drawn compounds.

What follows are compounds tested on Hepatitis C virus NS3 helicase (assay: HCV NS3 DNA unwinding blockers – biochemical, Cy5 molecular beacon fluorescence, primary screen (AID 1800;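 also: 0% = DMSO wells and 100% = thioflavine S control wells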)). Conditions: at 10.9 µM, active compounds read high.
How it was run: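 assay system = NS3 helicase fragment of HCV | buffer or medium = MOPS pH 6.5, MgCl2, DTT, Tween20, BSA | timing = 60 min unwinding reaction at 25 °C after ATP addition | signal = Cy5 beacon fluorescence read at start and 1 h | read-out basis = % inhibition of unwinding | control set = low DMSO, high thioflavine S at 110 µM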
In the case of `COc1ccc(N2C(=O)/C(=C/c3ccco3)C(=O)NC2=S)cc1`, the inhibition is reported as 58.9% (active). `Cc1ccc(S(=O)(=O)N(C)c2ccc(C(=O)NCC3(N(C)C)CCCCC3)cc2)cc1` was tested, and the inhibition was -37.1% (inactive). `CC1(C)Cc2c(C#N)c(N3CCNCC3)nc(-c3ccco3)c2CS1` was tested, and the inhibition was -44.9% (inactive). In the case of `CC(C)n1c(=O)c(C=Nc2ccc(Br)cc2)c(O)n(Cc2ccco2)c1=O`, the inhibition is reported as 45.5% (active). `COc1cc2nc(N3CCN(C(=O)[C@@H]4CCCO4)CC3)nc(N)c2cc1OC` was tested, and the inhibition was -0.76% (inactive). For `CN(C)CCN(CC1CCCN(Cc2ccccc2F)C1)C(=O)Cc1ccc(F)c(F)c1` (stereo not given), the inhibition was -18.8% (inactive). In the case of `CC(C)(C)c1ccc(CN2C(=O)CN=C(c3ccccc3)c3ccccc32)cc1`, the inhibition is reported as 14.7% (inactive). In the case of `O=C1CC(=O)N(Cc2ccccc2)C(=O)N1CCCCCCN1C(=O)CC(=O)N(Cc2ccccc2)C1=O`, the inhibition is reported as 41.5% (active). With `Cc1ccc(C2CN(C)CC2C(=O)c2ccc(F)cc2)cc1` (stereo not given) the inhibition was -2.19% (inactive). With `CN(C)CCCN=Cc1c(O)n(Cc2ccco2)c(=O)[nH]c1=O` the inhibition was 16.9% (inactive). With `CCN(CC)C(=O)Oc1ccc(NC(=O)N2CCOCC2)cc1` the inhibition was 4.52% (inactive). In the case of `COc1ccc(CN2C(=O)NC(=O)/C(=C\c3ccc(OC)c(OC)c3OC)C2=O)cc1`, the inhibition is reported as 21.5% (inactive). For `Cc1cc(C)cc(NC(=S)NC2CC3CCCC(C2)N3Cc2cccs2)c1` (stereo not given), the inhibition was -48.3% (inactive). In the case of `O=C(CN1CCCC1=O)NCCc1ccccc1`, the inhibition is reported as 0.89% (inactive). In the case of `COc1cccc(N2C(=O)NC(=O)/C(=C\c3cn(C)c4ccccc34)C2=O)c1`, the inhibition is reported as -1.98% (inactive).
